From ChEMBL document CHEMBL1144142, “Lyso-PAF analogues and lysophosphatidylcholines from the marine sponge Spirastrella abata as inhibitors of cholesterol biosynthesis” (J Nat Prod, 1999)
Values after ≈ are worked out from the molar mass of the structure shown. One block for each compound: values may come before it. Active and inactive are the calls of the source. No cut-off for these calls is given here.

Columns and labels:
Format in all cases: functional, cell-based
[1] = (§1) Inhibition of cholesterol biosynthesis in human chang liver cells assessed as conversion of lanosterol into cholesterol
Procedure, shortened: (§2)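 Chang liver cells (ATCC CCL 13) seeded at 5×10^4 per 15-mm dish in MEM + 10% FBS; on day 2 washed, held 4 h in serum-free Hepatozyme-SFM, pretreated 2 h with compound, then labeled acetate (2.5 μCi/well) for 2 h. Cells lysed in 0.1 N NaOH, saponified (6% KOH/MeOH), nonsaponifiable lipids extracted in n-hexane, separated by TLC (C6H6-Me2CO 19:1), radioactive spots quantified by phosphor imaging.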

chang liver [2] = experiment: as §1; procedure, shortened: as §2
chang liver [3] = experiment: Inhibition of cholesterol biosynthesis in human chang liver cells assessed as suppression of lanosterol; procedure, shortened: as §2
chang liver [4] = experiment: Inhibition of cholesterol biosynthesis in human chang liver cells assessed as suppression of cholesterol level; procedure, shortened: as §2

IC50 [1]: 121 µg/mL (≈ 238 µM)
SMILES: CCCCCCCCCCCCC/C=C\CCCOC[C@@H](O)COP(=O)([O-])OCC[N+](C)(C)C
Activity (chang liver [2]): Dose-dependent effect

IC50 [1]: 320 µg/mL (≈ 646 µM)
SMILES: CC(C)CCCCCCCCCCCCCCOC[C@@H](O)COP(=O)([O-])OCC[N+](C)(C)C
Activity (chang liver [2]): Dose-dependent effect

IC50 [1]: 174 µg/mL (≈ 343 µM)
SMILES: CCCCCCCCCCCCCC/C=C\CCOC[C@@H](O)COP(=O)([O-])OCC[N+](C)(C)C
Activity (chang liver [2]): Dose-dependent effect

The next lines start with the compound.

SMILES: CCCCCCCCCCCCCCCCOC[C@@H](O)COP(=O)([O-])OCC[N+](C)(C)C
IC50 [1]: 422 µg/mL (≈ 876 µM)
Activity (chang liver [2]): Dose-dependent effect

SMILES: CCCCCCC1CC1CCCCCCCCCC(=O)OC[C@@H](O)COP(=O)([O-])OCC[N+](C)(C)C (some centres not stated)
IC50 [1]: 60 µg/mL (≈ 112 µM)
Activity (chang liver [2]): Dose-dependent effect
Activity (chang liver [3]): inactive

SMILES: CC[C@H](C)C(=O)O[C@H]1CCC=C2C=C[C@H](C)[C@H](CC[C@@H]3C[C@@H](O)CC(=O)O3)[C@H]21
Activity (chang liver [4]): Active
Activity (chang liver [3]): Active

SMILES: CCCCCC/C=C\CCCCCCCCCCOC[C@@H](O)COP(=O)([O-])OCC[N+](C)(C)C
IC50 [1]: 125 µg/mL (≈ 246 µM)
Activity (chang liver [2]): Dose-dependent effect

SMILES: CCCCCC/C=C\CCCCCCCCCCCC(=O)OC[C@@H](O)COP(=O)([O-])OCC[N+](C)(C)C
IC50 [1]: 21 µg/mL (≈ 38.2 µM)
Activity (chang liver [2]): Dose-dependent effect
